According to ChEMBL document CHEMBL2417372, “Design, synthesis, and mechanism of action of 2-(3-hydroxy-5-methoxyphenyl)-6-pyrrolidinylquinolin-4-one as a potent anticancer lead” (Bioorg Med Chem Lett, 2013):

Tests used:
K562 = assay: Cytotoxicity against human K562 cells after 48 hrs; type: functional; conditions: K562, 48 h
PC-3 = assay: Cytotoxicity against human PC3 cells after 48 hrs; type: functional; conditions: PC-3, 48 h
Tubulin (Sus scrofa) = Tubulin (Sus scrofa) (UniProt P02554+P02550); assay: Inhibition of porcine brain tubulin polymerization measured every 30 seconds for 30 mins
U-251 = assay: Cytotoxicity against human U251 cells after 48 hrs; type: functional; conditions: U-251, 48 h
UO-31 = assay: Cytotoxicity against human UO31 cells after 48 hrs; type: functional; conditions: UO-31, 48 h
SF-268 = assay: Cytotoxicity against human SF268 cells after 48 hrs; type: functional; conditions: SF-268, 48 h
[1] = Cytotoxicity against human NCI-ADR-RES cells after 48 hrs; type: functional
[2] = Cytotoxicity against human Hs578T cells after 48 hrs; type: functional; conditions: Hs-578T
OVCAR-8 = assay: Cytotoxicity against human OVCAR8 cells after 48 hrs; type: functional; conditions: OVCAR-8, 48 h
MOLT-4 = assay: Cytotoxicity against human MOLT4 cells after 48 hrs; type: functional; conditions: MOLT-4, 48 h
MDA-MB-468 = assay: Cytotoxicity against human MDA-MB-468 cells after 48 hrs; type: functional; conditions: MDA-MB-468, 48 h
SF-539 = assay: Cytotoxicity against human SF539 cells after 48 hrs; type: functional; conditions: SF-539, 48 h
CCRF-CEM = assay: Cytotoxicity against human CCRF-CEM cells after 48 hrs; type: functional
Tubulin (Homo sapiens) = Tubulin (Homo sapiens) (UniProt P68371+Q9H4B7+P0DPH7+P68366+Q13509+Q71U36+P04350+Q3ZCM7+P07437+P68363+Q9BQE3+Q6PEY2+Q13885+Q9BVA1+Q9BUF5); assay: Inhibition of tubulin polymerization in human NCI-H522 cells assessed as beta-tubulin accumulation in cytoskeletal fraction after 24 hrs by Western blot analysis; type: cell-based
Procedure, shortened: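 NCI-H522 cells were exposed for 24 h to compound (10, 30 or 100 nM) or DMSO vehicle. They were then lysed 5 min at 37 °C in hypotonic buffer (1 mM MgCl2, 2 mM EGTA, 0.5% NP-40, protease inhibitors, 20 mM Tris-HCl pH 6.8) and centrifuged at 15,000 × g for 10 min at 25 °C. α- and β-tubulin were assessed in the cytoskeletal fraction.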

KM12 = assay: Cytotoxicity against human KM12 cells after 48 hrs; type: functional; conditions: KM12, 48 h
HOP-62 = assay: Cytotoxicity against human HOP62 cells after 48 hrs; type: functional; conditions: HOP-62, 48 h
BT-549 = assay: Cytotoxicity against human BT549 cells after 48 hrs; type: functional; conditions: BT-549, 48 h
A498 = assay: Cytotoxicity against human A498 cells after 48 hrs; type: functional; conditions: A498, 48 h
Detroit 551 = assay: Cytotoxicity against human Detroit 551 cells after 48 hrs; type: cell-based; conditions: Detroit 551, 48 h
Procedure, shortened: (§1)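 MTT viability assay on log-phase cells at 37 °C, exposed to compound or DMSO vehicle for 48 h. MTT (1 mg/mL in PBS) was then added for 2 h, and absorbance was read at 570 nm with 630 nm correction. IC50 is the concentration giving 50% proliferation inhibition. Cells were cultured in 5% CO2: HL-60 in RPMI-1640 with 10% FBS; Hep3B in DMEM/F12 with 10% FBS; Detroit 551 in DMEM with 10% FBS.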

ACHN = assay: Cytotoxicity against human ACHN cells after 48 hrs; type: functional
M14 = assay: Cytotoxicity against human M14 cells after 48 hrs; type: functional; conditions: M14, 48 h
OVCAR-5 = assay: Cytotoxicity against human OVCAR5 cells after 48 hrs; type: functional; conditions: OVCAR-5, 48 h
MCF7 = assay: Cytotoxicity against human MCF7 cells after 48 hrs; type: functional; conditions: MCF7, 48 h
IGROV-1 = assay: Cytotoxicity against human IGROV1 cells after 48 hrs; type: functional; conditions: IGROV-1, 48 h
SK-OV-3 = assay: Cytotoxicity against human SKOV3 cells after 48 hrs; type: functional; conditions: SK-OV-3, 48 h
SW-620 = assay: Cytotoxicity against human SW620 cells after 48 hrs; type: functional; conditions: SW-620, 48 h
[3] = Cytotoxicity against human Hep3B cells after 48 hrs; type: functional, cell-based, Hep 3B2; procedure, shortened: as §1
RXF 393 = assay: Cytotoxicity against human RXF393 cells after 48 hrs; type: functional; conditions: RXF 393, 48 h
LOX IMVI = assay: Cytotoxicity against human LOXIMVI cells after 48 hrs; type: functional
NCI-H226 = assay: Cytotoxicity against human NCI-H226 cells after 48 hrs; type: functional; conditions: NCI-H226, 48 h
HT-29 = assay: Cytotoxicity against human HT-29 cells after 48 hrs; type: functional; conditions: HT-29, 48 h
T47D = assay: Cytotoxicity against human T47D cells after 48 hrs; type: functional
HL-60 = assay: Cytotoxicity against human HL60 cells after 48 hrs; type: functional, cell-based; conditions: HL-60, 48 h; procedure, shortened: as §1
SR = assay: Cytotoxicity against human SR cells after 48 hrs; type: functional
[4] = read-out: pLC50 (the source's name) (converted)

Sequence of Tubulin (Sus scrofa) (P02550 whole entry, looked up): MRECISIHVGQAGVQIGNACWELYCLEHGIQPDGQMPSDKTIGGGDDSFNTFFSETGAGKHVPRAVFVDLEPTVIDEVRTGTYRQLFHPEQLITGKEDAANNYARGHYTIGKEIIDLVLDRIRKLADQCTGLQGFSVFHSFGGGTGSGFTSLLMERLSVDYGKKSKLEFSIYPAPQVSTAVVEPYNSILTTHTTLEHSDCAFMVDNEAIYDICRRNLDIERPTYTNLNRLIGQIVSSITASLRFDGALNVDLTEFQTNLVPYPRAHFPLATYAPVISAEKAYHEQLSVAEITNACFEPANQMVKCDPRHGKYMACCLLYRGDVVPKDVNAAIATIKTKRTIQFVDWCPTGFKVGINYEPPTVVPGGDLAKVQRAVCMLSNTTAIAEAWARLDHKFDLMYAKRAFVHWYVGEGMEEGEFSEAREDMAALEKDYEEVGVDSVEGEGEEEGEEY
Sequence of Tubulin (Sus scrofa) (P02554 whole entry, looked up): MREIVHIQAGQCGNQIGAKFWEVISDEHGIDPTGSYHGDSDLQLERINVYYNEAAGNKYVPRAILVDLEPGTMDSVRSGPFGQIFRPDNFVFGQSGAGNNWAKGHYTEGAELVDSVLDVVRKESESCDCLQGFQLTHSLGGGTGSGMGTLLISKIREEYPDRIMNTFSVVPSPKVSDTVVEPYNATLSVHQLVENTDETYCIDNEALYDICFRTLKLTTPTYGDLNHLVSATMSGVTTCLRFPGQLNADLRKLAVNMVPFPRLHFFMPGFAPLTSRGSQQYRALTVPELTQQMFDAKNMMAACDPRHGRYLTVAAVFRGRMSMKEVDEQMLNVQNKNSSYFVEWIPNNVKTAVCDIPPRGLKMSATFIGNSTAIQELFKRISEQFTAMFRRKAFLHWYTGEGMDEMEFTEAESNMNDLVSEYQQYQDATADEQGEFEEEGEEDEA

COc1cc(O)cc(-c2cc(=O)c3cc(N4CCCC4)ccc3[nH]2)c1
GI50 (K562): 0.0234 µM
CC50 (K562; [4]): > 100 µM
TGI (K562; read-out: pTGI): > 100 µM
GI50 (PC-3): 0.0977 µM
CC50 (PC-3; [4]): > 100 µM
TGI (PC-3; read-out: pTGI): > 100 µM
inhibition (Tubulin (Sus scrofa)): Dose-dependent effect
GI50 (U-251): 0.0468 µM
CC50 (U-251; [4]): 87.1 µM
TGI (U-251; read-out: pTGI (converted)): 14.5 µM
GI50 (UO-31): 0.182 µM
CC50 (UO-31; [4]): > 100 µM
TGI (UO-31; read-out: pTGI): > 100 µM
GI50 (SF-268): 0.0257 µM
CC50 (SF-268; [4]): > 100 µM
TGI (SF-268; read-out: pTGI): > 100 µM
GI50 [1]: 0.0617 µM
CC50 [1, 4]: > 100 µM
TGI ([1]; read-out: pTGI (converted)): 0.513 µM
GI50 [2]: 0.038 µM
CC50 [2, 4]: > 100 µM
TGI ([2]; read-out: pTGI (converted)): 70.8 µM
GI50 (OVCAR-8): 0.0389 µM
CC50 (OVCAR-8; [4]): > 100 µM
TGI (OVCAR-8; read-out: pTGI (converted)): 31.6 µM
GI50 (MOLT-4): 0.0347 µM
CC50 (MOLT-4; [4]): > 100 µM
TGI (MOLT-4; read-out: pTGI): > 100 µM
GI50 (MDA-MB-468): 0.263 µM
CC50 (MDA-MB-468; [4]): > 100 µM
TGI (MDA-MB-468; read-out: pTGI (converted)): 2 µM
GI50 (SF-539): 0.0288 µM
CC50 (SF-539; [4]): > 100 µM
TGI (SF-539; read-out: pTGI): > 100 µM
GI50 (CCRF-CEM): 0.0324 µM
CC50 (CCRF-CEM; [4]): > 100 µM
TGI (CCRF-CEM; read-out: pTGI): > 100 µM
inhibition (Tubulin (Homo sapiens)): Dose-dependent effect
GI50 (KM12): 0.0347 µM
CC50 (KM12; [4]): > 100 µM
TGI (KM12; read-out: pTGI): > 100 µM
GI50 (HOP-62): 0.0513 µM
CC50 (HOP-62; [4]): > 100 µM
TGI (HOP-62; read-out: pTGI (converted)): 20.9 µM
GI50 (BT-549): 0.0372 µM
CC50 (BT-549; [4]): > 100 µM
TGI (BT-549; read-out: pTGI): > 100 µM
GI50 (A498): 4.07 µM
CC50 (A498; [4]): > 100 µM
TGI (A498; read-out: pTGI): > 100 µM
IC50 (Detroit 551): > 50 µM
GI50 (ACHN): 0.0776 µM
CC50 (ACHN; [4]): > 100 µM
TGI (ACHN; read-out: pTGI): > 100 µM
GI50 (M14): 0.0302 µM
CC50 (M14; [4]): > 100 µM
TGI (M14; read-out: pTGI (converted)): 15.8 µM
GI50 (OVCAR-5): > 100 µM
CC50 (OVCAR-5; [4]): > 100 µM
TGI (OVCAR-5; read-out: pTGI): > 100 µM
GI50 (MCF7): 0.0479 µM
CC50 (MCF7; [4]): > 100 µM
TGI (MCF7; read-out: pTGI): > 100 µM
GI50 (IGROV-1): 0.363 µM
CC50 (IGROV-1; [4]): > 100 µM
TGI (IGROV-1; read-out: pTGI): > 100 µM
GI50 (SK-OV-3): 0.0234 µM
CC50 (SK-OV-3; [4]): > 100 µM
TGI (SK-OV-3; read-out: pTGI (converted)): 25.1 µM
GI50 (SW-620): 0.0447 µM
CC50 (SW-620; [4]): > 100 µM
TGI (SW-620; read-out: pTGI): > 100 µM
IC50 [3]: 0.5 µM
GI50 (RXF 393): 0.0407 µM
CC50 (RXF 393; [4]): > 100 µM
TGI (RXF 393; read-out: pTGI (converted)): 24 µM
GI50 (LOX IMVI): 0.0324 µM
CC50 (LOX IMVI; [4]): > 100 µM
TGI (LOX IMVI; read-out: pTGI): > 100 µM
GI50 (NCI-H226): > 100 µM
CC50 (NCI-H226; [4]): > 100 µM
TGI (NCI-H226; read-out: pTGI): > 100 µM
GI50 (HT-29): 0.0759 µM
CC50 (HT-29; [4]): > 100 µM
TGI (HT-29; read-out: pTGI): > 100 µM
GI50 (T47D): > 100 µM
CC50 (T47D; [4]): > 100 µM
TGI (T47D; read-out: pTGI): > 100 µM
IC50 (HL-60): 0.1 µM
GI50 (SR): < 0.01 µM
CC50 (SR; [4]): > 100 µM
TGI (SR; read-out: pTGI): > 100 µM
